Results: ChEMBL document CHEMBL1127491, “Sulfinosine congeners: synthesis and antitumor activity in mice of certain N9-alkylpurines and purine ribonucleosides” (J Med Chem, 1994)

Key:
[1] = test system: Mus musculus; assay: Maximum soluble dosage which induces toxicity in mice when administered intraperitoneally was determined; format: organism-based; settings: in vivo, ip
Outline: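 Drug was solubilized just before use and given as a single ip bolus at 0.01 mL/g, 24 h after ip inoculation of 1 x 10^6 L1210 cells in BD2F1 mice. This gave a dose 10 times the solubility (mg/mL) in mg/kg. Deaths were assigned to compound toxicity or leukemia by temporal pattern of death and necropsy findings.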

[2] = test system: L1210; assay: Percentage of viable L1210 leukemia cells killed by single treatment with the compound; format: ADME, cell-based; settings: mouse
[3] = species on record: Mus musculus; assay: Antileukemic activity in BD2F1 mice inoculated with 1 x 10E6 L1210 cells.; format: functional
Outline: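 BD2F1 mice were inoculated ip on day 0 with 1 x 10^6 L1210 cells and given one ip bolus 24 h later (0.01 mL/g; water or Me2SO vehicle; dose 10x solubility in mg/mL, lowered if lethally toxic). Controls got saline. Six mice per group. %T/C = mean treated life span / mean control life span x 100, pooled over four studies with 10 controls each.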

Row | SMILES | Dosage [1] [mg/kg] | Cells killed [2] [%] | T/C [3] [%]
1 | Nc1nc(S(=O)(=O)Cc2ccccc2)c2ncn(C3O[C@H](CO)[C@@H](O)[C@H]3O)c2n1 (stereo partly drawn) | 104 | 76 | 115
2 | CS(=O)(=O)c1nc(N)nc2c1ncn2C1O[C@H](CO)[C@@H](O)[C@H]1O (stereo partly drawn) | 104 | 0 | 96
3 | CCCCCCn1cnc2c(S)ncnc21 | 44 | 87 | 147
4 | CCCCCCn1cnc2c(S)nc(N)nc21 | 110 | 72 | 118
5 | CCCCCCn1cnc2c(SN)nc(N)nc21 | 105 | 87 | 119
6 | CCCCCn1cnc2c([S+](N)[O-])ncnc21 (stereo not drawn) | 480 | 90 | 134
7 | CCCCCCn1cnc2c([S+](N)[O-])nc(N)nc21 (stereo not drawn) | 460 | 93 | 121
8 | Nc1nc([S+](N)[O-])c2ncn(C3O[C@H](CO)[C@@H](O)[C@H]3O)c2n1 (stereo partly drawn) | 173 | 99.8 | 167
9 | CSc1nc(N)nc2c1ncn2[C@@H]1O[C@H](CO)[C@@H](O)[C@H]1O | 37 | 0 | 98
10 | CCCCCn1cnc2c([S+](N)[O-])nc(N)nc21 (stereo not drawn) | 106 | 72 | 117
11 | C[S+]([O-])c1nc(N)nc2c1ncn2[C@H]1C[C@H](O)[C@@H](CO)O1 (stereo partly drawn) | 800 |  | 
12 | CCCCCCn1cnc2c([S+](N)[O-])ncnc21 (stereo not drawn) | 800 |  | 
13 | C[S+]([O-])c1nc(N)nc2c1ncn2C1O[C@H](CO)[C@@H](O)[C@H]1O (stereo partly drawn) | 480 | 71 | 114
14 | CCCCCn1cnc2c(SN)nc(N)nc21 | 47 | 70 | 118
15 | CS(=O)(=O)c1nc(N)nc2c1ncn2[C@H]1C[C@H](O)[C@@H](CO)O1 | 800 |  | 
16 | NSc1nc(N)nc2c1ncn2C1O[C@H](CO)[C@@H](O)[C@H]1O (stereo partly drawn) | 22 | 99.8 | 170
17 | CCCCCn1cnc2c(S)nc(N)nc21 | 40 | 92 | 149
18 | CSc1nc(N)nc2c1ncn2[C@H]1C[C@H](O)[C@@H](CO)O1 | 800 |  | 
19 | Nc1nc([S+](N)[O-])c2ncn(CCCCCCO)c2n1 (stereo not drawn) | 39 | 96 | 139
20 | Nc1nc([S+]([O-])Cc2ccccc2)c2ncn(C3O[C@H](CO)[C@@H](O)[C@H]3O)c2n1 (stereo partly drawn) | 37 | 97 | 137
21 | CCCCCCn1cnc2c(SN)ncnc21 | 410 | 75 | 116
22 | CCCCCn1cnc2c(S)ncnc21 | 41 | 91 | 141
